Compounds with a hit are over-represented: about 2.3% of the library has one in this group of screens.
TRPC4 act: opens the mouse TRPC4 cation channel; 310,000 tested, 0.49% active; AID 2237; Q9QUQ5; B-score at 10 µM; HEK293 TRPC4beta/mu-opioid, Fluo4 calcium fluorescence; active compounds read high;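 active means B-score above 5 SD of library B-scores, and initial fluorescence ratio not above library mean plus 5 SD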;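 further: positive B-score marks a calcium rise read as TRPC4 activation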
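Assay system: HEK293 stable line with TRPC4beta plus mu-opioid receptor. Times: dye 45 min RT, read 110 s. Measured by: kinetic Fluo4 calcium fluorescence. Measure: B score of integrated ratio. Controls: assay buffer as low control, maximal DAMGO as high control.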
TRPC4 inh: inhibitors of mouse TRPC4 channel; Q9QUQ5; 300,000 tested, 0.39% active; HEK293 TRPC4beta/mu-opioid, DAMGO-evoked Fluo4 calcium flux; active compounds read low; AID 2247; B-score at 10 µM;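 active means B-score over 3 SD under the library average, no early fluorescence shift, positive overall ratio signal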
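Material: HEK293 cells with stable TRPC4beta plus mu-opioid receptor expression / Probe or stimulus: DAMGO in two steps, submaximal then maximal / Compound: single concentration per test compound / Technique: kinetic Fluo4 fluorescence imaging of calcium influx / Read-out: per-well B score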
TRPC6 inhibitor: blocks the mouse TRPC6 cation channel | Q61143 | HEK293-TRPC6, membrane potential dye, ACh-evoked depolarization; active compounds read low | B-score at 10 µM | 310,000 tested, 1.1% active;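 active means B-score under library mean minus 3 SD, initial fluorescence not abnormally high, positive integrated signal ratio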;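 further: B-score derived from integrated fluorescence ratio over the kinetic read; more negative B-score means stronger inhibition of depolarization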
Target sequence (Q61143 whole entry, looked up): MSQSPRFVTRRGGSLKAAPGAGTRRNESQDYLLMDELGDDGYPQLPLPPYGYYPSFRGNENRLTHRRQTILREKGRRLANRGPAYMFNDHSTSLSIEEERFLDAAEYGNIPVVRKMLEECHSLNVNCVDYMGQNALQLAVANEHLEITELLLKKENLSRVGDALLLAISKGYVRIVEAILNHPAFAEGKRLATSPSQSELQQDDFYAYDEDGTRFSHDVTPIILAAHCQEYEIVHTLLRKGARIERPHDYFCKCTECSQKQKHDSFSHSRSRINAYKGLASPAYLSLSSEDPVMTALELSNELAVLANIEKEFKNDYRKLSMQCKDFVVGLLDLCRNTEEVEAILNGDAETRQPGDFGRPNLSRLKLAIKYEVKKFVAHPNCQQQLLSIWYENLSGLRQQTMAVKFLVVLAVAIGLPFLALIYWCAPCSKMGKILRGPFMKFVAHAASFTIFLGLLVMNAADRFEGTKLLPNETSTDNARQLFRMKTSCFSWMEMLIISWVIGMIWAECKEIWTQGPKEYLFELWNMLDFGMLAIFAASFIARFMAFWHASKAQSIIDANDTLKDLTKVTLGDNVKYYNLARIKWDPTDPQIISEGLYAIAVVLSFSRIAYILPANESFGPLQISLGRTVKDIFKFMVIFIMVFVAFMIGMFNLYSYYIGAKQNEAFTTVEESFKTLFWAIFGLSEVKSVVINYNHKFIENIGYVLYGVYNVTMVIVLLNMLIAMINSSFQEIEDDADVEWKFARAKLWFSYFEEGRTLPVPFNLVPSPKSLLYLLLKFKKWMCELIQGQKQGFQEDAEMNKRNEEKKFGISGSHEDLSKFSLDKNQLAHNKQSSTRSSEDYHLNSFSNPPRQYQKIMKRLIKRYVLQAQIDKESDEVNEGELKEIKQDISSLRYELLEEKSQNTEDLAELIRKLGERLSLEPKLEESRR
TRPC4 PAM: allosteric potentiators of mouse TRPC4 channel. Q9QUQ5. HEK293 TRPC4beta/mu-opioid, DAMGO EC20, Fluo-4 Ca2+ flux; active compounds read high. B-score at 10 µM. 310,000 tested, 0.42% active;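 active means B-score of calcium response area above 5 SD of library B-scores, with initial fluorescence ratio within 5 SD of library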;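 further: B-score of integrated fluorescence ratio over time as area under calcium response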
TRPC6 act: activators of mouse TRPC6 channel; Q61143; HEK293-TRPC6 membrane potential dye fluorescence; active compounds read high; B-score at 10 µM; 310,000 tested, 0.13% active;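 active means B-score of the integrated fluorescence ratio above library mean plus 3 SD, and starting fluorescence ratio within library mean plus 5 SD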;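 further: higher score means more depolarization so channel activation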
TRPC4 spec 2: second selectivity test of TRPC6 inhibitors: effect on mouse TRPC4; shares compounds with TRPC6 inhibitor; HEK293 TRPC4/MOR, membrane potential dye fluorescence; channel activated by saturating DAMGO dose; inhibition, % at 10 µM; 920 tested, 42% active; AID 2776;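 active means compounds whose fluorescence signal differed from control wells by over 3 SD, either direction, in both duplicate plates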
TRPC4 spec: mouse TRPC4 off-target activity of TRPC6 inhibitors | activity change, negative = inhibition, % at 10 µM | AID 2777 | 920 tested, 61% active | HEK293 TRPC4/mu-opioid, membrane potential fluorescence | shares compounds with TRPC6 inhibitor;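 active means rise or fall in signal beyond 3 SD of buffer-only wells in both replicate plates, either sign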;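 further: integrated kinetic ratio of fluorescence range over baseline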
HEK293 MPD ctr 2-1: second counter-screen for TRPC6 inhibitors: parental HEK293 cells; shares compounds with TRPC6 inhibitor; parental HEK293 membrane potential dye fluorescence; maximal acetylcholine challenge after compound addition; signal change vs control, % at 10 µM; 920 tested, 31% active;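 active means membrane potential signal moving either way by over 3 SD of the maximum-effect control, in both duplicate plates, meaning non-specific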
HEK293 MPD ctr-1: parental HEK293 nonspecific activity of TRPC6 inhibitors; AID 2780; shares compounds with TRPC6 inhibitor; membrane potential signal change, % at 10 µM; 920 tested, 60% active; parental HEK293 membrane potential dye fluorescence;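 active means membrane potential signal shifting up or down by more than 3 SD of buffer-only wells, on both duplicate plates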
HEK293 MPD ctr-2: checks TRPC6 modulator effects in parental HEK293 cells; shares compounds with TRPC6 inhibitor; membrane potential dye fluorescence; membrane potential signal change, % at 10 µM; 2,400 tested, 51% active;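 active means membrane potential signal moves up or down beyond 5 SD from buffer-only wells, on both duplicate plates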
HEK293 MPD ctr 2-2: second check of TRPC6 modulator effects in parental HEK293 cells; shares compounds with TRPC6 inhibitor; membrane potential dye fluorescence; after compound, maximal acetylcholine stimulation; inhibition, % at 10 µM; 2,400 tested, 14% active; AID 488926;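 active means membrane potential signal drops by more than 5 SD from the mean control signal, in both duplicate plates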;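 further: plate controls were acetylcholine ECmax control wells for no effect and buffer only wells for full effect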
TRPC4 ctr mod: selectivity of TRPC6 modulators against mouse TRPC4; shares compounds with TRPC6 inhibitor; HEK293 TRPC4/mu-opioid, membrane potential fluorescence; percent change from control (negative = decrease, positive = increase), % at 10 µM; 2,400 tested, 69% active; AID 488927;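 active means membrane potential signal moved up or down beyond 5 SD of buffer control wells, in both duplicate plates, actives on both sides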;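 further: plate controls were assay buffer wells for no effect and DAMGO maximal-effect wells for full effect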
TRPC4 ctr inh 2: second selectivity test of TRPC6 modulators against mouse TRPC4; shares compounds with TRPC6 inhibitor; HEK293 TRPC4/mu-opioid, membrane potential dye fluorescence; stimulated with maximal-effect DAMGO; inhibition, % at 10 µM; 2,400 tested, 55% active; AID 488928;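 active means drop in membrane potential signal beyond 5 SD of the control wells in both duplicate plates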;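 further: TRPC4 counter screen for TRPC6 hits run under conditions tuned for TRPC6 not TRPC4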
TRPC6 block conf: mouse TRPC6 inhibitor confirmation. shares compounds with TRPC6 inhibitor. HEK293-TRPC6, membrane potential dye, ACh-evoked depolarization. inhibition, % at 10 µM. 3,300 tested, 43% active. AID 488960;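 active means fluorescence ratio falls more than 5 SD below the full-stimulation control mean, in both duplicate runs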;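 further: integrated fluorescence ratio of peak minus minimum over baseline after agonist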
TRPC6 act conf: confirmation of mouse TRPC6 activators | shares compounds with TRPC6 inhibitor | HEK293-TRPC6 membrane potential dye fluorescence, FDSS | activation, % at 10 µM | 2,800 tested, 11% active;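 active means ratio signal rise beyond 5 SD above unstimulated control wells' mean, seen in both duplicate runs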;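 further: plate controls were buffer EC0 wells for no effect and acetylcholine ECmax response for full effect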
An asterisk follows results filed as active; i = inactive; / = not tested or not shown.

SMILES	TRPC4 act	TRPC4 inh	TRPC6 inhibitor	TRPC4 PAM	TRPC6 act	HEK293 MPD ctr-2	HEK293 MPD ctr 2-2	TRPC4 ctr mod	TRPC4 ctr inh 2	TRPC6 block conf	TRPC6 act conf	others
COc1ccc(C)c2sc(N(CCN(C)C)C(=O)c3cccc(N4C(=O)CCC4=O)c3)nc12	68*	i	-6.4*	i	i	i	i	-18%*	44%*	i	i
O=C(c1c(O)c2ccccc2oc1=O)C1CCCCC1	i	i	i	i	i	/	/	/	/	/	/
O=C(c1cccc(F)c1)N1CCN(c2cccc(Cl)c2)CC1	i	i	-16*	i	i	/	/	/	/	59%*	i	TRPC4 spec 2=i;TRPC4 spec=5.7%*;HEK293 MPD ctr 2-1=i;HEK293 MPD ctr-1=2.7%*
CCn1c(SCC(=O)NCCc2ccccc2)nc2c([nH]c3ccccc32)c1=O	i	i	i	i	i	/	/	/	/	/	/
CN(C)CCCNc1ccc(-c2nn(C)c(=O)c3ccccc23)cc1[N+](=O)[O-]	i	i	-7.9*	i	i	/	/	/	/	i	i	TRPC4 spec 2=44%*;TRPC4 spec=-26%*;HEK293 MPD ctr 2-1=i;HEK293 MPD ctr-1=-244%*
O=C1N(CN2CCN(Cc3ccccc3)CC2)c2ccccc2C12OCCCO2	i	i	i	i	i	/	/	/	/	/	/
Clc1ccccc1OCCCCN1CCCC1	i	/	i	i	i	/	/	/	/	/	/
CC(C)(C)c1ccc(Cn2c(=N)n(CC(O)c3ccco3)c3ccccc32)cc1 (stereo not drawn)	i	i	-7.3*	i	i	/	/	/	/	67%*	i	TRPC4 spec 2=37%*;TRPC4 spec=11%*;HEK293 MPD ctr 2-1=i;HEK293 MPD ctr-1=8.7%*
CCCSc1nc(N)c2c3c(sc2n1)CN(C)CC3	i	i	-7.1*	i	i	-112%*	i	-26%*	i	i	i
COc1ccc2c(c1)Sc1ccccc1N2CCN(C)C	50*	i	-5.1*	i	i	i	i	39%*	82%*	52%*	i
Cc1ncsc1CCC(=O)N1CCCC(Nc2ccc(C(C)C)cc2)C1 (stereo not drawn)	i	i	i	i	i	/	/	/	/	/	/
N=c1c(C(=O)NCCN2CCOCC2)cc2c(=O)n3ccccc3nc2n1Cc1ccc(F)cc1	i	i	-7.7*	i	i	-74%*	90%*	-17%*	45%*	56%*	i
O=C(Nc1ccc(Cl)cc1Cl)c1ccc2c(=O)n3c(nc2c1)CCC3	59*	i	-5.1*	i	i	276%*	114%*	34%*	i	i	/
COc1ccc(C2C3=C(CC(C)(C)CC3=O)Oc3ncn(Cc4ccco4)c(=N)c32)cc1 (stereo not drawn)	i	i	-6*	i	i	110%*	i	i	44%*	i	/
O=C1C2CC=CCC2C(=O)N1c1ccc(NCCc2ccccc2)c([N+](=O)[O-])c1 (stereo not drawn)	i	i	i	i	i	/	/	/	/	/	/
Cn1c(SCC(=O)Nc2sc3c(c2C#N)CCC3)nnc1C1COc2ccccc2O1 (stereo not drawn)	i	i	-11*	i	i	/	/	/	/	63%*	/	TRPC4 spec 2=i;TRPC4 spec=i;HEK293 MPD ctr 2-1=i;HEK293 MPD ctr-1=i
COC(=O)C1CN(C(=O)C(C)Oc2ccc(F)cc2)c2ccccc2O1 (stereo not drawn)	i	i	i	i	i	/	/	/	/	/	/
CCN(CC)S(=O)(=O)c1ccc(NC(=O)CCC2CCCCC2)cc1	i	i	i	i	i	/	/	/	/	/	/
CCOC(=O)N1CCN(C(=O)c2cccc(S(=O)(=O)Nc3ccc(Br)cc3)c2)CC1	i	i	-9*	i	i	/	/	/	/	i	/	TRPC4 spec 2=i;TRPC4 spec=i;HEK293 MPD ctr 2-1=252%*;HEK293 MPD ctr-1=i
Cc1ccccc1Nc1c(-c2ccc(N3CCOCC3)cc2)nc2cnccn12	i	i	i	i	i	/	/	/	/	/	/
CCCCN(CCCC)c1cn[nH]c(=O)c1Cl	i	i	-6.9*	i	i	/	/	/	/	i	/	TRPC4 spec 2=i;TRPC4 spec=21%*;HEK293 MPD ctr 2-1=i;HEK293 MPD ctr-1=11%*
O=C(NCCCN1CCCC1)c1ccc2c(c1)N(Cc1ccccc1)CCS2	i	i	-5.9*	i	i	i	i	-8.5%*	80%*	62%*	i
COc1ccccc1N1CCN(C(=O)C2CCN(C(=O)c3ccc(C(C)(C)C)cc3)CC2)CC1	i	i	i	i	i	/	/	/	/	/	/
Cc1ccc(Nc2c(-c3ccccc3)nc3cnccn23)cc1	i	i	i	i	i	/	/	/	/	/	/
Cc1cccc(OCCOCCN2CCOCC2)c1C	i	i	i	i	i	/	/	/	/	/	/
Cc1cccc(NC(=O)c2cc(-c3ccccn3)nc3ccccc23)c1C	i	i	i	i	i	/	/	/	/	/	/
c1ccc(COc2ccccc2CNC23CC4CC(CC(C4)C2)C3)cc1	i	i	-6.3*	i	25*	922%*	i	196%*	73%*	65%*	266%*
Cc1cc(C)n2[nH]c(=O)c(N=Nc3cccc(Cl)c3)c2n1	i	i	-7.5*	i	i	-198%*	65%*	-28%*	37%*	46%*	i

Screening data as filed in PubChem.
